High-throughput results (PubChem)
CDK5 inh – blocks human CDK5/p35 kinase activity | AID 488839 | Recombinant CDK5/p35, ADP-Glo luminescence, 60 min | actives 0.01% (n = 330,000) | inhibition, % at 10 µM;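 active means highest replicate inhibition of at least 50% and at least 75% of replicates reaching 50%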;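 further: plate controls were DMSO neutral control for no effect and GW8510 at 10 µM for full effect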
GSK3beta inhib – inhibitors of human GSK3beta kinase; GST-GSK3beta kinase, ADP-Glo luminescence, 60 min; stronger effect = lower value; actives 0.038% (n = 300,000); P49841; activity score (negative = inhibition), % at 10 µM;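 active means more than half of replicate wells score below -50%, meaning over 50% inhibition versus plate controls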;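 further: 0% = median DMSO wells and -100% = median GW8510 positive control wells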
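Test system: GST-tagged human GSK3beta kinase, cell-free; evaluation: activity score scaled between in-plate DMSO and GW8510 controls; measured by: ADP-Glo luminescence; incubation: 60 min reaction, RT; benchmarks: DMSO and 20 µM GW8510; reagent: peptide substrate plus 25 µM ATP (final); medium: Tris/MgCl2 kinase buffer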
GSK3A inh – blocks human GSK-3 alpha kinase; P49840; ADP-Glo luminescence, 60 min; inhibition, % at 10 µM; actives 0.1% (n = 320,000); AID 2650;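 active means more than half of replicates show inhibition above 20%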;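 further: GST-tagged GSK-3 alpha with peptide substrate and 25 µM ATP; 0% = DMSO neutral wells and 100% = GW8510 positive control wells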
DYRK1A inh – Dyrk1A (rat) kinase inhibition | ADP-Glo luminescence, NFATc1 peptide | actives 0.43% (n = 310,000) | AID 504441 | inhibition, % at 12.5 µM; in the data active means inhibition above about 50%;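 further: plate controls were vehicle with enzyme for no effect and no enzyme for full effect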
STK33 inh – inhibitors of human STK33 kinase | inhibition, % at 10 µM | AID 2661 | actives 0.073% (n = 320,000) | purified STK33, MBP phosphorylation, ADP-Glo luminescence | Q9BYT3;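 active means inhibition at or above 25%, using the most active replicate where run in duplicate; inactive means inhibition below 25%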
Target sequence (Q9BYT3 whole entry, looked up): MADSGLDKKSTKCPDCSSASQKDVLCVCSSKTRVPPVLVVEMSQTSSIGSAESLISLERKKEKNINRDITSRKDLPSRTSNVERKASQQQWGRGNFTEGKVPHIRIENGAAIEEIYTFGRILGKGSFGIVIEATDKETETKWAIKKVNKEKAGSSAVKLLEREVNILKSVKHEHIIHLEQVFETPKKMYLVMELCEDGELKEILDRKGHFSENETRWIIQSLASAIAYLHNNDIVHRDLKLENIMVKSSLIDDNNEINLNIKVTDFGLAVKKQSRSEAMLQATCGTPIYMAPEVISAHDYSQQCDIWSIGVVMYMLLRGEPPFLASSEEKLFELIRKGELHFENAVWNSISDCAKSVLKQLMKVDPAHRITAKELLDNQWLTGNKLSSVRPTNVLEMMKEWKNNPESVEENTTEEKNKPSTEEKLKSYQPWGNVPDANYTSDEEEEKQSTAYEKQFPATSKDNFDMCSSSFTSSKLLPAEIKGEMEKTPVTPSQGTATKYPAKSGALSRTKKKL
Dyrk1A artifact – counter-screen for Dyrk1A inhibitors: ADP-Glo luciferase artifacts | 1,300 tested, under 10 active | ADP-Glo luciferase artifact assay, no Dyrk1A, luminescence | shares compounds with DYRK1A inh | AC50, µM (doses to about 12 µM), without a hit: at the top dose activity change, negative = inhibition | AID 588348;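 active means fitted half-maximal dose AC50 no more than ten times the top valid tested dose, with luminescence dropping as dose rises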
* hit, by the source's call. Only a selection was taken, and hits are over-represented in it overall.

Results for CC(C)=CCc1cc(-c2oc3cc(O)cc(O)c3c(=O)c2O)ccc1O ?
CDK5 inh: 2; GSK3beta inhib: 3; GSK3A inh: 8; DYRK1A inh: 63*; STK33 inh: 6; Dyrk1A artifact: 10%

How did CC(=O)Nc1ccc(/C=C/c2nc3ccccc3o2)cc1 do in these assays?
CDK5 inh: 0; GSK3beta inhib: -1; GSK3A inh: -2; DYRK1A inh: 59*; STK33 inh: -1; Dyrk1A artifact: 9%

How did O=C(c1ccc(Cl)cc1)N1CCN(c2ccnc3cc(Cl)ccc23)CC1 do in these assays?
CDK5 inh: 1; GSK3beta inhib: 0; DYRK1A inh: 8

What do the screens show for `Cc1ccc(-c2csc3ncnc(SCC(=O)O)c23)cc1`?
CDK5 inh: 0; GSK3beta inhib: 4; GSK3A inh: 0; DYRK1A inh: 76*; STK33 inh: 6; Dyrk1A artifact: 9%

How did Nc1ccc(C(=O)Nc2nc3ccccc3s2)cc1 do in these assays?
CDK5 inh: 0; GSK3beta inhib: 0; GSK3A inh: -2; DYRK1A inh: 56*; STK33 inh: -1; Dyrk1A artifact: 6%

How did CC(C)c1ccc(N2C(=NC(=O)C3CC3)SC3CS(=O)(=O)CC32)cc1 (centres undefined) do in these assays?
CDK5 inh: 1; GSK3beta inhib: -11; GSK3A inh: -1; DYRK1A inh: -7; STK33 inh: 3

What do the screens show for `COc1ccc2c(Cl)c(C(=O)N/N=C3\CCCC(=O)C3)sc2c1`?
CDK5 inh: -1; GSK3beta inhib: 1; GSK3A inh: 4; DYRK1A inh: 81*; STK33 inh: 1; Dyrk1A artifact: 11%

What do the screens show for `Nc1nnc(-c2cccc(F)c2)s1`?
CDK5 inh: 4; GSK3beta inhib: 2; GSK3A inh: 0; DYRK1A inh: 23; STK33 inh: 2

Results for O=C(O)CC1S/C(=N/N=C/c2ccc([N+](=O)[O-])cc2)N(c2ccc(O)cc2)C1=O (centres undefined) ?
CDK5 inh: 0; GSK3beta inhib: 0; GSK3A inh: -2; DYRK1A inh: -3; STK33 inh: 0

How did CCOC(=O)C1=C(C)NC2=C(C(=O)CCC2)C1c1cccs1 (centres undefined) do in these assays?
CDK5 inh: 0; GSK3beta inhib: 0; GSK3A inh: -3; DYRK1A inh: 3; STK33 inh: 2

What do the screens show for `Fc1ccccc1/C=N/Nc1ncnc2nc[nH]c12`?
CDK5 inh: 39; GSK3beta inhib: -36; GSK3A inh: 65*; DYRK1A inh: 55*; STK33 inh: 8; Dyrk1A artifact: 5%

Results for COc1ccc(-c2cnnc(N/N=C/c3ccc(O)cc3)n2)cc1 ?
CDK5 inh: 0; GSK3beta inhib: 1; GSK3A inh: 4; DYRK1A inh: 34; STK33 inh: 0

Results for CCCCC12CN3CC(C)(CN(C1)C31C(=O)N(C)c3ccc(C)cc31)C2=O (centres undefined) ?
CDK5 inh: 3; GSK3beta inhib: 0; GSK3A inh: -1; DYRK1A inh: -8; STK33 inh: -1

Results for COc1ccc2cc(CCNC(=O)c3ccc(S(=O)(=O)N4CCCC4)cc3)c(=O)[nH]c2c1 ?
CDK5 inh: -1; GSK3beta inhib: 0; GSK3A inh: -2; DYRK1A inh: -7; STK33 inh: -1

How did CN(C)C(=O)CSc1ncnc2scc(-c3ccccc3)c12 do in these assays?
CDK5 inh: -1; GSK3beta inhib: -2; GSK3A inh: 1; DYRK1A inh: 9; STK33 inh: 0

What do the screens show for `CC1CCCCC1NC(=O)NC(=O)COC(=O)c1ccc(OC(F)F)cc1` (centres undefined)?
CDK5 inh: 0; DYRK1A inh: 5

What do the screens show for `CS(=O)(=O)Nc1ccc(-c2ccc(/C=C3\SC(N)=NC3=O)o2)cc1`?
CDK5 inh: 5; GSK3beta inhib: 0; GSK3A inh: 55*; DYRK1A inh: 84*; STK33 inh: -1; Dyrk1A artifact: 10%

Results for c1ccc(Cc2nnc3sc(-c4ccc5c(c4)OCCO5)nn23)cc1 ?
CDK5 inh: -6; GSK3beta inhib: 2; GSK3A inh: 8; DYRK1A inh: 80*; STK33 inh: 0; Dyrk1A artifact: 9%

What do the screens show for `CCOC(=O)c1nnc(-c2ccc(C)cc2)nc1Sc1ccc(Cl)cc1`?
CDK5 inh: 1; GSK3beta inhib: 3; GSK3A inh: -5; DYRK1A inh: 55*; STK33 inh: -1; Dyrk1A artifact: 6%

What do the screens show for `C=CCNc1nc(N)c([N+](=O)[O-])c(N2CCCCCC2)n1`?
CDK5 inh: 2; GSK3beta inhib: -7; GSK3A inh: 22; DYRK1A inh: 22; STK33 inh: -2

What do the screens show for `O=c1c(OC2OC(CO)C(O)C(O)C2OC2OC(CO)C(O)C(O)C2OC2OC(CO)C(O)C(O)C2O)c(-c2ccc(O)c(O)c2)oc2cc(O)cc(O)c12` (centres undefined)?
CDK5 inh: -1; GSK3A inh: 1; DYRK1A inh: 26; STK33 inh: 0

How did CC1CCCC(C)N1C(=O)COC(=O)C1CCN(S(=O)(=O)c2c(Cl)cccc2Cl)CC1 (centres undefined) do in these assays?
CDK5 inh: 0; GSK3beta inhib: -1; GSK3A inh: -1; DYRK1A inh: 1; STK33 inh: -1

What do the screens show for `COc1ccc(C(=O)N2CCN(c3ccc(C)cc3)CC2)cc1OC`?
CDK5 inh: -5; GSK3beta inhib: 0; GSK3A inh: 2; DYRK1A inh: 5; STK33 inh: -1

How did CC1CCC(C(C)C)C2=C1C(C#N)(C#N)C(C#N)(C#N)C(c1ccccc1)N2 (centres undefined) do in these assays?
CDK5 inh: 0; GSK3beta inhib: -16; GSK3A inh: 34; DYRK1A inh: 54*; STK33 inh: 12; Dyrk1A artifact: 7%

Results for COc1ccc(C(=O)N2CCN(c3c(C)cccc3C)CC2)cc1OC ?
CDK5 inh: -1; GSK3beta inhib: 1; DYRK1A inh: 59*; STK33 inh: -1; Dyrk1A artifact: 9%

What do the screens show for `COc1ccc(/C=N/n2c(-c3n[nH]c4c3CCC4)n[nH]c2=S)cc1OC`?
CDK5 inh: 1; GSK3beta inhib: 2; GSK3A inh: 9; DYRK1A inh: -1; STK33 inh: 0

Results for O=C(O)c1cccc2c1-c1ccccc1/C2=N\Nc1ccccc1 ?
CDK5 inh: -1; GSK3beta inhib: 1; GSK3A inh: -1; DYRK1A inh: 7; STK33 inh: -2

Results for COC(=O)c1ccc(C)c(NC(=O)CN(c2ccccc2)S(=O)(=O)N(C)C)c1 ?
CDK5 inh: -1; GSK3beta inhib: 0; GSK3A inh: -3; DYRK1A inh: -1; STK33 inh: 0

How did N#Cc1c(N)nc2c3c(sc(=N)c2c1N)NC(=O)CC3c1c(F)cccc1Cl (centres undefined) do in these assays?
CDK5 inh: -1; GSK3beta inhib: -4; GSK3A inh: 5; DYRK1A inh: 67*; STK33 inh: 0; Dyrk1A artifact: 10%

How did Oc1ccc(/C=N/n2c(C3CCCCC3)n[nH]c2=S)c(O)c1 do in these assays?
CDK5 inh: 6; GSK3beta inhib: -10; GSK3A inh: 20; DYRK1A inh: 83*; STK33 inh: 12; Dyrk1A artifact: 9%

Results for O=C(NCc1ccccc1)C1=C[C@H](c2ccccc2)C[C@H](OCc2ccc(CO)cc2)O1 ?
CDK5 inh: -3; GSK3beta inhib: 0; GSK3A inh: 6; DYRK1A inh: 52*; STK33 inh: -2; Dyrk1A artifact: 12%
